According to ChEMBL document CHEMBL1156194, “Discovery of a new series of Aurora inhibitors through truncation of GSK1070916” (Bioorg Med Chem Lett, 2010):
Calls of active or inactive are those of the source. The calls are words filed in the database; no cut-off is given here.

Legend:
Aurora kinase B = Aurora kinase B (Homo sapiens, UniProt Q96GD4); experiment: Inhibition of aurora B assessed as inhibition of histone H3 phosphorylation by ELISA based cellular mechanistic assay
Outline: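 Cellular mechanistic assay: ELISA measuring intracellular Aurora B activity through phosphorylation of histone H3, an Aurora B-specific substrate. IC50 values are averages of at least two experiments.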

A549 [1] = experiment: Cell cycle arrest in human A549 cells assessed as 2N DNA accumulation at 5 times EC50 after 48 hrs by FACS analysis relative to control; type: functional
Outline: (§1)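 A549 lung tumour cells treated at 5× the compound's EC50 from the cell proliferation assay, alongside a DMSO control. Cell cycle profile read after 48 h by FACS. Values are the percentage of cells with sub-2N, 2N, 2N to 4N, 4N and >4N DNA content.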

[2] = target: Aurora kinase B/Inner centromere protein (Homo sapiens, UniProt Q96GD4); experiment: Inhibition of human recombinant aurora B/INCENP complex after 120 mins by IMAP fluorescence polarization assay; type: protein-complex assay
Aurora kinase B/Inner centromere protein, sequence (Q96GD4 whole entry): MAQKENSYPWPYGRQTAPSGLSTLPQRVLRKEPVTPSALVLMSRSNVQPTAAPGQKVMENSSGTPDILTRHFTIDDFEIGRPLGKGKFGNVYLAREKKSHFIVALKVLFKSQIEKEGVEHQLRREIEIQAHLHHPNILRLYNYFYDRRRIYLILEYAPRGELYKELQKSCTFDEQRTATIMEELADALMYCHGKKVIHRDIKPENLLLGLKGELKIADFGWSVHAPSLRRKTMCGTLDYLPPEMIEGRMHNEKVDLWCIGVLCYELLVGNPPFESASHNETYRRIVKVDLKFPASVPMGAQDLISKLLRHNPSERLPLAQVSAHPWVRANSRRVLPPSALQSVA
Aurora kinase B/Inner centromere protein, sequence (Q9NQS7 whole entry, further chain): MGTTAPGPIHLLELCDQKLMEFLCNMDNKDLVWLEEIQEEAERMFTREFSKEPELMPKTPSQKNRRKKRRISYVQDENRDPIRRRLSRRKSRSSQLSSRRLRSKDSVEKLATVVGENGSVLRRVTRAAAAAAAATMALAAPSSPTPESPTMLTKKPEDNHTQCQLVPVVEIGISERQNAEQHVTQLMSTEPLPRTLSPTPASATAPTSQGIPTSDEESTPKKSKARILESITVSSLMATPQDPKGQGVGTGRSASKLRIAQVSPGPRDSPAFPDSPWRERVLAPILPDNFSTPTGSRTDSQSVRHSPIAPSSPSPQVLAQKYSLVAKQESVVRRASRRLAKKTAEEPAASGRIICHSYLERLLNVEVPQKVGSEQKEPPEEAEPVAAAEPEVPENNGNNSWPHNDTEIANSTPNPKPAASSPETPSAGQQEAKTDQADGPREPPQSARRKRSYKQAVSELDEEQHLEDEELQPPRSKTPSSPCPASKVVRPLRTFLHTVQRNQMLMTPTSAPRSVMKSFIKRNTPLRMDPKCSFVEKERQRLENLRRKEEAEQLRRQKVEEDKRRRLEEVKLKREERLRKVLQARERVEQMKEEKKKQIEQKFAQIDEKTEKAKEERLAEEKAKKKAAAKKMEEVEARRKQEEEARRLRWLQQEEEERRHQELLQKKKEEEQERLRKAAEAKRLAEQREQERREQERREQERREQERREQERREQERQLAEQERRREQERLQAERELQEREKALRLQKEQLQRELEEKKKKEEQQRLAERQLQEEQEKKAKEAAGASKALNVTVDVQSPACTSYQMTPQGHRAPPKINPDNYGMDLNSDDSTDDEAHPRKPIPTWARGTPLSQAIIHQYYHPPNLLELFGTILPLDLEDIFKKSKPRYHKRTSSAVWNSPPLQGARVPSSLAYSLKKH

A549 [3] = experiment: Cell cycle arrest in human A549 cells assessed as multipolar spindle accumulation at 12 nM after 24 hrs by immunofluorescent staining microscopy; type: functional, cell-based
Outline: (§2)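 A549 tumour cells treated at 12, 37 or 110 nM for 24 h. Cells stained with α-tubulin antibody for mitotic spindles, pericentrin antibodies for centrosomes, and […] for DNA. Mitotic phenotype scored by immunofluorescence.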

A549 [4] = experiment: Cell cycle arrest in human A549 cells assessed as 2N to 4N DNA accumulation at 5 times EC50 after 48 hrs by FACS analysis relative to control relative to control; type: functional; outline: as §1
A549 [5] = experiment: Cell cycle arrest in human A549 cells assessed as sub-2N DNA accumulation at 5 times EC50 after 48 hrs by FACS analysis relative to control; type: functional; outline: as §1
A549 [6] = experiment: Cell cycle arrest in human A549 cells assessed as multipolar spindle accumulation at 37 nM after 24 hrs by immunofluorescent staining microscopy; type: functional, cell-based; outline: as §2
A549 [7] = experiment: Cell cycle arrest in human A549 cells assessed as 4N DNA accumulation at 5 times EC50 after 48 hrs by FACS analysis relative to control; type: functional; outline: as §1
A549 [8] = experiment: Cell cycle arrest in human A549 cells assessed as greater than 4N DNA accumulation at 5 times EC50 after 48 hrs by FACS analysis relative to control; type: functional; outline: as §1
A549 [9] = experiment: Cytotoxicity against human A549 cells in presence of 10% human serum; type: functional, cell-based
Outline: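 A549 cell proliferation assay run in 10% human serum. EC50 values are averages of at least two experiments, in nM.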

[10] = target: T1, Aurora kinase A/Targeting protein for Xklp2 (Homo sapiens, UniProt O14965); experiment: Inhibition of human recombinant aurora A/TPX2 complex after 120 mins by IMAP fluorescence polarization assay; type: protein-complex assay
T1 sequence (O14965 whole entry): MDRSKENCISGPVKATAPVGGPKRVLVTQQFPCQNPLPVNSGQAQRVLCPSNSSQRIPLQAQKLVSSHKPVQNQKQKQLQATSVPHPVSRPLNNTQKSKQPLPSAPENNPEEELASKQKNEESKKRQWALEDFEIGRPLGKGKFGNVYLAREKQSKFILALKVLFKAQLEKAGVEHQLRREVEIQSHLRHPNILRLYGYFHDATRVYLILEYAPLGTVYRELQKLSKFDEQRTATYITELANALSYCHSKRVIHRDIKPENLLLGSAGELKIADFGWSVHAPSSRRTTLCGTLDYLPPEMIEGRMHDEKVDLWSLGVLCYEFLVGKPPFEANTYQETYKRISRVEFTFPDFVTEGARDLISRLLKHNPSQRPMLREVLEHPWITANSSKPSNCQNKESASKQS
T1 sequence (Q9ULW0 whole entry): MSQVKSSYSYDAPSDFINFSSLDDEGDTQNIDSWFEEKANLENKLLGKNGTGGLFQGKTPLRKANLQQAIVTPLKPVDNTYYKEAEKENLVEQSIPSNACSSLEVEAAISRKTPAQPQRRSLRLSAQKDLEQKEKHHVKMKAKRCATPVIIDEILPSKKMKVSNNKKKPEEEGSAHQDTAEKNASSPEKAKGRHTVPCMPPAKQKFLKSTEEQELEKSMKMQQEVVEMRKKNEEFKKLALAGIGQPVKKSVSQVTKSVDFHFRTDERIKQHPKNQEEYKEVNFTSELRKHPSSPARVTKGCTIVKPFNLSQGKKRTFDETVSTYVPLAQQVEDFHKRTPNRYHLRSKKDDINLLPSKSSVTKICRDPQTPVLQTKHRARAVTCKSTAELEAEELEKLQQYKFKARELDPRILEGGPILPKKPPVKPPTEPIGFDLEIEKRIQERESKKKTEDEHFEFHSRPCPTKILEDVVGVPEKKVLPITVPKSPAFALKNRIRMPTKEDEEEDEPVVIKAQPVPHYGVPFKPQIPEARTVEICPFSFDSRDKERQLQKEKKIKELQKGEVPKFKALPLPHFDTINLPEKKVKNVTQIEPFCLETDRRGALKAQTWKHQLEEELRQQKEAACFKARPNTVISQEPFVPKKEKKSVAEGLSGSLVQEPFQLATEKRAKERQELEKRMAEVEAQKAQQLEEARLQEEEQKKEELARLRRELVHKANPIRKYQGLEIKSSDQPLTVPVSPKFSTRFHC

[11] = Oral bioavailability in rat; type: ADME, organism-based; conditions: in vivo
[12] = Blood clearance in po dosed rat; type: ADME, organism-based; conditions: whole blood
Rattus norvegicus = experiment: Dose normalized AUC in po dosed rat; type: ADME, organism-based; conditions: in vivo
A549 [13] = experiment: Cell cycle arrest in human A549 cells assessed as malformed bipolar and monopolar spindle mixture accumulation at 110 nM after 24 hrs by immunofluorescent staining microscopy; type: functional, cell-based; outline: as §2

Aurora kinase B, sequence (Q96GD4 whole entry): as the sequence (Q96GD4 whole entry) above

SMILES | IC50 (Aurora kinase B) [nM] | IC50 ([2]; read-out: IC50) [nM] | IC50 [10] [nM] | IC50 ([2]; read-out: pIC50 (converted)) [nM] | Activity (A549 [1]) [%] | Activity (A549 [3]) | Activity (A549 [4]) [%] | Activity (A549 [5]) [%] | Activity (A549 [6]) | Activity (A549 [7]) [%] | Activity (A549 [8]) [%] | EC50 (A549 [9]) [nM] | bioavailability [11] [%] | CL/F [12] [mL/min/kg] | AUC (Rattus norvegicus) [ng·h/mL/mg/kg] | Activity (A549 [13])
CN(C)Cc1ccc(-c2cc3c(-c4cnn(C)c4)ccnc3[nH]2)cc1 | 169 | 5.9 | 76 | – | 32 | – | 7 | 30 | – | 29 | 2 | 24 | 72 | 86 | 139 | –
CN(C)Cc1cccc(-c2cc3c(-c4cnn(C)c4)c(Cl)cnc3[nH]2)c1 | 67 | 0.51 | 6.2 | – | 6 | – | 4 | 34 | Active | 26 | 30 | 21 | – | – | – | Active
CCn1cc(-c2ccnc3[nH]ccc23)c(-c2ccc(NC(=O)N(C)C)cc2)n1 | – | 26 | > 10000 | – | – | – | – | – | – | – | – | 1530 | – | – | – | –
c1cc(-c2cn[nH]c2)c2cc[nH]c2n1 | 13400 | 782 | 584 | – | – | – | – | – | – | – | – | 2570 | – | – | – | –

Second part, led by results:

IC50 (Aurora kinase B) [nM] | IC50 ([2]; read-out: IC50) [nM] | IC50 [10] [nM] | IC50 ([2]; read-out: pIC50 (converted)) [nM] | SMILES | Activity (A549 [1]) [%] | Activity (A549 [3]) | Activity (A549 [4]) [%] | Activity (A549 [5]) [%] | Activity (A549 [6]) | Activity (A549 [7]) [%] | Activity (A549 [8]) [%] | EC50 (A549 [9]) [nM] | bioavailability [11] [%] | CL/F [12] [mL/min/kg] | AUC (Rattus norvegicus) [ng·h/mL/mg/kg] | Activity (A549 [13])
9 | 0.61 | 7.9 | – | CN(C)Cc1ccc(-c2cc3c(-c4cnn(C)c4)c(Cl)cnc3[nH]2)cc1 | 14 | Active | 5 | 27 | Active | 40 | 15 | 13 | – | – | – | –
32 | 3.2 | – | – | CCn1cc(-c2ccnc3[nH]c(-c4cccc(CN(C)C)c4)cc23)c(-c2ccc(NC(=O)N(C)C)cc2)n1 [GSK-1070916] | 6 | – | 3 | 21 | – | 23 | 47 | 7 | – | – | – | –
104 | 5.7 | 128 | – | CN(C)Cc1cccc(-c2cc3c(-c4cnn(C)c4)ccnc3[nH]2)c1 | 13 | – | 4 | 36 | – | 43 | 3 | 134 | – | – | – | –
6160 | 802 | 982 | – | Cn1cc(-c2ccnc3[nH]ccc23)cn1 | – | – | – | – | – | – | – | 11700 | – | – | – | –
– | – | – | 2 | CCn1cc(-c2ccnc3[nH]ccc23)c(-c2ccc(NC(=O)Nc3ccccc3)cc2)n1 | – | – | – | – | – | – | – | – | – | – | – | –
